Read-outs that look alike come from different tables or passages of the source.

Data on four compounds can be found in article PMC7594318 (ACS Omega, 2020).

Common to all, as to type: cell-based
Test [1] relates to human promyelocytic leukemia HL-60 cells. Kind of test: WST-8 cytotoxicity assay, HL-60 cells. Conditions: read-out: IC50 (μM) HL-60. In a few lines:
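HL-60 promyelocytic leukemia cells, grown in RPMI 1640 + 10% FBS at 37 °C, 5% CO2, plated at 5000 cells/well with various concentrations for 72 h (DMSO 0.1–0.2% v/v). CCK-8 (WST-8) reagent added for 2 h at 37 °C, absorbance read at 450 nm. Growth is taken as the sample/control absorbance ratio. IC50 is the mean ± SD of triplicate experiments. SN-38 positive control.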
On the technique in general: Tetrazolium assays rely on reduction of a dye to a coloured formazan, in cell work by metabolically active cells.

Test [2] deals with human lung adenocarcinoma A549 cells. Kind of test: WST-8 cytotoxicity assay, A549 cells. Conditions: for IC50: read-out: IC50 (μM) A549; for SI (selectivity index): IC50 against normal MRC-5 cells divided by IC50 against A549 cells. In a few lines:
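Human lung adenocarcinoma A549 cells, kept in DMEM + 10% FBS at 37 °C, 5% CO2, seeded at 2000 cells/well, preincubated 24 h, then exposed to various concentrations for 72 h (DMSO 0.1–0.2% v/v). WST-8 (CCK-8) reagent 2 h at 37 °C, A450. Growth is sample/control absorbance. IC50 is mean ± SD of triplicates. SN-38 positive control. SI = MRC-5 IC50 / A549 IC50.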

The subject of test [3] is human normal lung fibroblast MRC-5 cells. Put plainly: WST-8 cytotoxicity assay, normal MRC-5 cells. The following applies: read-out: IC50 (μM) MRC-5. In a few lines:
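Normal lung fibroblast MRC-5 cells in α-MEM without ribonucleosides/deoxyribonucleosides + 10% FBS. Seeded at 2000 cells/well, preincubated 24 h, then treated with various concentrations for 72 h (DMSO 0.1–0.2% v/v). WST-8 (CCK-8) reagent 2 h at 37 °C, A450. Growth is the ratio of sample to control absorbance. IC50 is the mean ± SD of triplicates. SN-38 positive control.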

[4] abbreviates: Table 3, WST-8, 72 h, mean ± SD of triplicate experiments.
The mark [5] stands for this setting: Table 4, WST-8, 72 h, mean ± SD of triplicate experiments.

With `CCc1c2c(nc3ccc(O)cc13)-c1cc3c(c(=O)n1C2)COC(=O)[C@]3(O)CC` [SN-38, reference compound], the IC50 in test [1] (setting [4]) is < 0.05 µM; in test [1] (setting [5]) it was 0.056 ± 0.002 µM; in test [2] (setting [4]) it was 0.038 ± 0.003 µM; in test [2] (setting [5]), 0.052 ± 0.003 µM; in test [3] (setting [4]), < 0.1 µM; in test [3] (setting [5]), 0.092 ± 0.001 µM.

For the compound `Cn1c2ccc(Br)c(=O)c-2nc2ccccc21` [1b, 2-Bromo-5-methylphenazin-1(5H)-one], the IC50 in test [1] (Homo sapiens, HL-60, 72 h) is 3.07 ± 0.08 µM; in test [2] (Homo sapiens, A549, 72 h), 2.59 ± 0.056 µM; in test [3] (Homo sapiens, MRC5, 72 h) it was 3.36 ± 0.204 µM. Also, in test [2] (Table 3), the “SI (selectivity index)” value stood at 1.30.

As to `Cn1c2cccc(=O)c-2nc2ccccc21` [1a, pyocyanin], the IC50 in test [1] (Homo sapiens, HL-60, 72 h) worked out at 5.82 ± 0.133 µM; in test [2] (Homo sapiens, A549, 72 h), 5.52 ± 0.28 µM; in test [3] (Homo sapiens, MRC5, 72 h) it was 21.8 ± 2.55 µM. In test [2] (Table 3), the “SI (selectivity index)” value is 3.95.

For `CC(C)=CCn1c2ccc(Cl)c(=O)c-2nc2ccccc21` [3c, 2-Chloro-5-(3-methylbut-2-en-1-yl)phenazin-1(5H)-one], the IC50 stood at 2.2 ± 0.07 µM in test [1] (Homo sapiens, HL-60, 72 h); 0.66 ± 0.016 µM in test [2] (Homo sapiens, A549, 72 h); 0.66 ± 0.041 µM in test [3] (Homo sapiens, MRC5, 72 h). The “SI (selectivity index)” value in test [2] (Table 4) came to 1.00.

What is called IC50 is the concentration that gives 50% inhibition.
